Measured values: ChEMBL document CHEMBL2434946, “Synthesis of lipoic acid-peptide conjugates and their effect on collagen and melanogenesis” (Eur J Med Chem, 2013)
Active and inactive are the calls of the source. The calls are words filed in the database; no cut-off is given here. Peptide text beside a SMILES is read from it.

How the values were obtained:
[1] = Solubility of the compound in water; format: physicochemical
[2] = molecular target: T1, Tyrosinase (Mus musculus) (UniProt P11344); assay: Inhibition of tyrosinase in mouse B16F10 cells assessed as inhibition of melanin synthesis at 0.25 mM after 72 hrs by spectrophotometry relative to control; format: cell-based; conditions: B16-F10
T1 sequence (whole entry): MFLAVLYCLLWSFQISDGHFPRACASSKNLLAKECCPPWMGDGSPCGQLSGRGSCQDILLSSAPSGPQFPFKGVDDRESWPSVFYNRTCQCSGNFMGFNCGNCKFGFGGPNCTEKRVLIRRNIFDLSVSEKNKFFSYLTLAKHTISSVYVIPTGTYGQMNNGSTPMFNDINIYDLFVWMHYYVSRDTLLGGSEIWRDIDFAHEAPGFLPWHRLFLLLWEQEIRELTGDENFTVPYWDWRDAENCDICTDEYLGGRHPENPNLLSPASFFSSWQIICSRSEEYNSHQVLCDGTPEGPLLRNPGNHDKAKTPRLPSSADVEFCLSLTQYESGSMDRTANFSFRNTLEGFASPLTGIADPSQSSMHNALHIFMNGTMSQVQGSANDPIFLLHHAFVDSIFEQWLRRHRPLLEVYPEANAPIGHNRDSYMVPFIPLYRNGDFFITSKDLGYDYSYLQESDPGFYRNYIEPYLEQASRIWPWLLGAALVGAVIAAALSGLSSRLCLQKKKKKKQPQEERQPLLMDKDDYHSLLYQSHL
In short: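 B16F10 cells grown with α-MSH were treated with samples for 72 h, then counted, washed and pelleted. Pellets solubilized in 1 N NaOH plus phosphate buffer pH 6.8 containing 1% Triton X-100 and 2 mM PMSF. Melanin read at 405 nm against a synthetic melanin standard curve and expressed as percent of control; triplicate, mean ± SD.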

[3] = molecular target: T2, Tyrosinase (Agaricus bisporus) (UniProt O42713); assay: Inhibition of mushroom tyrosinase using L-DOPA as substrate at 2.5 mM preincubated for 10 to 15 mins prior to substrate addition by spectrophotometry
T2 sequence (whole entry): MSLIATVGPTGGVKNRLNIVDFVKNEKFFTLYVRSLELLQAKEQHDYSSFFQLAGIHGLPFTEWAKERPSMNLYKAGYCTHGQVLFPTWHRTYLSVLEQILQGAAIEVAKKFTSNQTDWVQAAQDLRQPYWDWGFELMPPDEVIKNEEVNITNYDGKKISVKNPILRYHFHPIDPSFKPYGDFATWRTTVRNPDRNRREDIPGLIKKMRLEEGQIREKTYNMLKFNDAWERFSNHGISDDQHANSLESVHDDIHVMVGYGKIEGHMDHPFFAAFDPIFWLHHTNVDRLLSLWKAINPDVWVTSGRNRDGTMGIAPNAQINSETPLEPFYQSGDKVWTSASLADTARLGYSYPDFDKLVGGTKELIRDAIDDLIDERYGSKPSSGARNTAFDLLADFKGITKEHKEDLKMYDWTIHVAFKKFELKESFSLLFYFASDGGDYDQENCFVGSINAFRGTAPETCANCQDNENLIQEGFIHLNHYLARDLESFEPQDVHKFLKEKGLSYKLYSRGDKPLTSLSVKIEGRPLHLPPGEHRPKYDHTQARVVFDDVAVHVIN
In short: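 Mushroom tyrosinase (625 U/mL solution) pre-incubated with sample in phosphate-buffered saline for 10–15 min at 25 °C. Reaction started with 0.03% L-DOPA, and dopachrome formation read at 475 nm. Result given as percent inhibition; triplicate, mean ± SD.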

[4] = Induction of HDF proliferation at 0.5 mM after 48 hrs by MTT assay relative to control; format: functional, Homo sapiens
In short: (§1)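 Human dermal fibroblasts grown in DMEM with 10% FBS and 1% penicillin-streptomycin at 37 °C under 5% CO2. Treated 48 h at 0.5, 2.5 and 5 mM. MTT ([…]) added for 3 h at 37 °C, then absorbance read at 570 nm. Result expressed as percent viable cells versus untreated control; triplicate, mean ± SD.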

[5] = Inhibition of UV light-induced MMP-1 protein expression in HDF at 0.5 mM after 72 hrs UV light irradiation by ELISA; format: functional; conditions: Homo sapiens
In short: (§2)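 HDFs washed twice with PBS, then exposed to UVA at 6.3 J/cm2. MMP-1 protein in culture medium measured by ELISA 72 h after irradiation: anti-MMP-1 monoclonal 60 min at 37 °C, alkaline phosphatase-conjugated anti-mouse IgG 30 min, OD405. IC50 taken as the dose that lowers UV-induced MMP-1 by 50%; triplicate, mean ± SD.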

[6] = Cytotoxicity against mouse B16F10 cells assessed as cell viability after 48 hrs by MTT assay; format: cell-based, B16-F10; conditions: read-out: MNCC
In short: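 B16F10 mouse melanoma cells grown in DMEM with 10% FBS, 1% penicillin-streptomycin and […] at 37 °C under 5% CO2. Exposed to samples 48 h at 37 °C, then MTT added for 3 h with A570 read-out. Reported value is the highest tested dose that caused no loss of viability.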

HDF [7] = assay: Induction of collagen synthesis in HDF at 0.5 mM after 24 hrs by EIA; format: functional; conditions: Homo sapiens
In short: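 HDFs seeded at 5 × 10^4 cells and grown 24 h in DMEM with 10% FBS. Medium then switched to serum-free medium containing sample (0.5 mM) for 24 h. Type I procollagen in the supernatant measured by enzyme immunoassay kit; triplicate, mean ± SD.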

[8] = Inhibition of UV light-induced MMP-1 protein expression in HDF after 72 hrs UV light irradiation by ELISA; format: functional, Homo sapiens; conditions: for inhibition: Homo sapiens; in short: as §2
[9] = Cytotoxicity against HDF at 0.5 to 5 mM after 48 hrs by MTT assay; conditions: human, 5000 µM; in short: as §1
HDF [10] = assay: Induction of HDF proliferation at 0.1 mM after 48 hrs by MTT assay relative to control; format: functional; conditions: Homo sapiens
[11] = Induction of HDF proliferation at 5 mM after 48 hrs by MTT assay relative to control; format: functional, Homo sapiens; in short: as §1

solubility [1]	inhibition [2]	inhibition [3]	IC50 [8]	Compound	Activity [4]	inhibition [5]	MNTC at 48 h [6]	Activity (HDF [7])	inhibition [8]	Activity [9]	Activity (HDF [10])	Activity [11]
> 100 mg/mL	46.1%	60.2%	500 µM	C[C@@H](O)[C@H](NC(=O)[C@H](CCCCN)NC(=O)CCCC[C@@H]1CCSS1)C(=O)N[C@H](C(=O)N[C@@H](CCCCN)C(=O)N[C@@H](CO)C(=O)O)[C@@H](C)O (HELM PEPTIDE1{[O=C(CCCC[C@@H]1CCSS1)[*:2]].K.T.T.K.S}$$$$V2.0)	24.5%	49.5%	1 mM	Active	Dose-dependent effect			
		Active		O=C(O)CCCCC1CCSS1 (stereo not drawn) [LIPOIC ACID, ALPHA]			0.1 mM			Toxic	inactive	
	7.5%	Active		H-KTTKS-OH			5 mM	Active	Dose-dependent effect			13.4%
